Consider six compounds from ChEMBL document CHEMBL1122671, “Anticonvulsant activity of some 4-aminobenzamides” (J Med Chem, 1984).

The term TD50 denotes the dose at which the toxic effect under study appears in half of the subjects. A high value points to harm only at a large dose.

For series [1], the system named is Mus musculus. Briefly: Anticonvulsant activity against scMet (subcutaneous metrazole) induced seizure in mice at 30 min; + = Activity at 600 mg/kg. In kind it is functional, organism-based. The arrangement: dose 600 mg/kg.
For series [2], the system named is Mus musculus. Briefly: Anticonvulsant activity against scMet (subcutaneous metrazole) induced seizure in mice at 4 hr; + = Activity at 600 mg/kg. Also on record: dose 600 mg/kg. In kind it is functional, organism-based.
Series [3] has as its system Mus musculus. Briefly: Anticonvulsant activity against MES (maximal electroshock) induced seizure in mice at 4 hr; ++ = Activity at 300 mg/kg. Format: functional, organism-based. Also on record: dose 300 mg/kg. An outline of the steps:
(§1)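 Male Carworth Farms number-one mice received the compound ip in 30% polyethylene glycol 400. Doses were 30, 100 and 300 mg/kg, with 600 mg/kg in some cases. Maximal electroshock seizure protection was scored at 30 min and 4 h after dosing. Activity is coded by the lowest effective dose.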

The test system of series [4] is Mus musculus. Briefly: Anticonvulsant activity against MES (maximal electroshock) induced seizure in mice at 30 min; +++ = Activity at 100 mg/kg. In kind it is functional, organism-based. Also on record: dose 100 mg/kg. An outline of the steps:
as §1
On the technique in general: The maximal electroshock test induces tonic seizures with an electrical stimulus.

Series [5] deals with Mus musculus. The series is described as follows: Evaluated for toxicity by using rotarod test in mice at 30 min; + = Activity at 600 mg/kg. In kind it is organism-based. Also on record: dose 600 mg/kg. The conditions noted are these: in vivo, 0.5 h. An outline of the steps: (§2)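 Neurotoxicity in male Carworth Farms number-one mice dosed ip in 30% PEG 400 at 30, 100, 300 and sometimes 600 mg/kg, tested 30 min or 4 h later. Mice placed on a 1-in. knurled rod rotating at 6 rpm; toxicity means failure to stay on the rod for 1 min. Scored by the lowest toxic dose; footnotes record loss of righting reflex or lethality.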
A general note: Falling from the rotarod earlier than controls is read as motor impairment.

The subject of series [6] is Mus musculus. Briefly: Evaluated for toxicity by using rotarod test in mice at 4 hr; + = Activity at 600 mg/kg. In kind it is organism-based. The settings on record: in vivo. The arrangement: dose 600 mg/kg. In short, it runs like this:
as §2

Series [7] is filed under the species Mus musculus. The series is described as follows: Evaluation of neurologic deficit by rotarod procedure in mice. In kind it is functional. In short, it runs like this: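 Male Carworth Farms number-one mice were dosed ip (30% PEG 400 vehicle) and placed on a 1-in. knurled plastic rod rotating at 6 rpm. Neurotoxicity meant failure to stay on the rod for 1 min. TD50 was determined graphically.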

Series [8] relates to Mus musculus. The series is described as follows: Anticonvulsant activity against scMet (subcutaneous metrazole) induced seizure in mice at 30 min; +++ indicates activity at 100 mg/kg. Also on record: dose 100 mg/kg. In kind it is functional, organism-based.
Series [9] has as its system Mus musculus. The series is described as follows: Anticonvulsant activity against scMet (subcutaneous metrazole) induced seizure in mice at 4 hr; ++ indicates activity at 300 mg/kg. Format: functional, organism-based. Also on record: dose 300 mg/kg.
For series [10], the system named is Mus musculus. The series is described as follows: Anticonvulsant activity against MES (maximal electroshock) induced seizure in mice at 4 hr; +++ indicates activity at 100 mg/kg. Format: functional, organism-based. The arrangement: dose 100 mg/kg. An outline of the steps:
as §1

Series [11] deals with Mus musculus. Briefly: Evaluated for toxicity by using rotarod test at in mice 30 min; ++ indicates activity at 300 mg/kg. The settings on record: in vivo, 0.5 h. In kind it is organism-based. Also on record: dose 300 mg/kg. An outline of the steps: as §2
For series [12], the system named is Mus musculus. The series is described as follows: Evaluated for toxicity by using rotarod test in mice at 4 hr; ++ indicates activity at 300 mg/kg. In kind it is organism-based. The arrangement: dose 300 mg/kg. The conditions noted are these: in vivo. In short, it runs like this:
as §2

Series [13] can be described thus: Protective index (PI) which is defined as the ratio of TD50 to the ED50 (MES). Format: functional. In short, it runs like this:
(§3)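 Both values come from ip dosing in 30% PEG 400 to male Carworth Farms number-one mice and were derived by the graphical method.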

A short description of series [14]: Protective index (PI) which is defined as the ratio of TD50 to the ED50 (ScMet). In kind it is functional. An outline of the steps: as §3
Series [15] has as its system Mus musculus. Briefly: Anticonvulsant activity against scMet (subcutaneous metrazole) induced seizure in mice at 30 min; + indicates activity at 600 mg/kg. The arrangement: dose 600 mg/kg. Format: functional, organism-based. An outline of the steps:
(§4)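 Male Carworth Farms number-one mice dosed ip (30% PEG 400) at 30, 100, 300 and in some cases 600 mg/kg. Pentylenetetrazole 85 mg/kg given sc as a 0.5% solution in the posterior midline, at 30 min or 4 h. Protection means no clonic spasm of at least 5 s within 30 min. Scored by the lowest protective dose.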

Series [16] has as its system Mus musculus. The series is described as follows: Anticonvulsant activity against MES (maximal electroshock) induced seizure in mice at 4 hr; + indicates activity at 600 mg/kg. In kind it is functional, organism-based. Also on record: dose 600 mg/kg. An outline of the steps:
(§5)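 Male Carworth Farms number-one mice; compounds in 30% polyethylene glycol 400, given ip at 30, 100 and 300 mg/kg, some also at 600 mg/kg. Maximal electroshock challenge at 30 min or 4 h after dosing. Scored by the lowest dose giving protection (++++ 30, +++ 100, ++ 300, + 600 mg/kg; - none at 600).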

The subject of series [17] is Mus musculus. The series is described as follows: Anticonvulsant activity against MES (maximal electroshock) induced seizure in mice at 30 min; + indicates activity at 600 mg/kg. In kind it is functional, organism-based. The arrangement: dose 600 mg/kg. In short, it runs like this:
as §5

Series [18] relates to Mus musculus. Briefly: Anticonvulsant activity against scMet (subcutaneous metrazole) induced seizure in mice at 4 hr; - indicates no activity at 600 mg/kg. In kind it is functional, organism-based. Also on record: dose 600 mg/kg. In short, it runs like this: as §4
In series [19] the test system is Mus musculus. The series is described as follows: Evaluated for toxicity by using rotarod test at in mice 30 min; - indicates no activity at 600 mg/kg. The arrangement: dose 600 mg/kg. Format: organism-based. The conditions noted are these: in vivo, 0.5 h. An outline of the steps: as §2
Series [20] has as its system Mus musculus. Briefly: Evaluated for toxicity by using rotarod test in mice at 4 hr; - indicates no activity at 600 mg/kg. Format: organism-based. Also on record: dose 600 mg/kg. The settings on record: in vivo. In short, it runs like this:
as §2

The subject of series [21] is Mus musculus. Briefly: Anticonvulsant activity against scMet (subcutaneous metrazole) induced seizure at dose 600 mg/kg in mice at 4 hr; - = No activity at 600 mg/kg. In kind it is functional, organism-based.
Series [22] concerns Mus musculus. The series is described as follows: Anticonvulsant activity against scMet (subcutaneous metrazole) induced seizure at dose 300 mg/kg in mice at 30 min; ++ = Activity at 300 mg/kg. Format: functional, organism-based.
Series [23] concerns Mus musculus. Briefly: Anticonvulsant activity against MES (maximal electroshock) induced seizure at dose 600 mg/kg in mice at 30 min; - = No activity at 600 mg/kg. In kind it is functional, organism-based. In short, it runs like this:
as §1

Series [24] concerns Mus musculus. The series is described as follows: Anticonvulsant activity against MES (maximal electroshock) induced seizure at dose 600 mg/kg in mice at 4 hr; - = No activity at 600 mg/kg. Format: functional, organism-based. An outline of the steps: as §1
Series [25] concerns Mus musculus. The series is described as follows: Evaluated for toxicity by using rotarod test at dose 600 mg/kg in mice 30 min; - = No activity at 600 mg/kg. Format: organism-based. The settings on record: in vivo, 0.5 h. An outline of the steps:
as §2

Series [26] has as its system Mus musculus. The series is described as follows: Evaluated for toxicity by using rotarod test in mice at 4 hr; - = No activity at 600 mg/kg. In kind it is organism-based. Also on record: dose 600 mg/kg. The conditions noted are these: in vivo. An outline of the steps: as §2
Series [27] relates to Mus musculus. The series is described as follows: Anticonvulsant activity against scMet (subcutaneous metrazole) induced seizure in mice at 30 min; +++ = Activity at 100 mg/kg. Format: functional, organism-based. The arrangement: dose 100 mg/kg.
Series [28] concerns Mus musculus. The series is described as follows: Anticonvulsant activity against scMet (subcutaneous metrazole) induced seizure in mice at 4 hr; - = No activity at 600 mg/kg. The arrangement: dose 600 mg/kg. In kind it is functional, organism-based. In short, it runs like this:
as §4

The test system of series [29] is Mus musculus. The series is described as follows: Evaluated for toxicity by using rotarod test at in mice 30 min; +++ = Activity at 100 mg/kg,*- Loss of righting reflex at less than 600 mg/kg. The conditions noted are these: in vivo, 0.5 h. Format: organism-based. In short, it runs like this: as §2
Series [30] deals with Mus musculus. Briefly: Evaluated for toxicity by using rotarod test in mice at 4 hr; ++ = Activity at 300 mg/kg. The settings on record: in vivo. The arrangement: dose 300 mg/kg. Format: organism-based. In short, it runs like this: as §2

For the compound `CCNC(=O)c1ccc(N)cc1`, the Activity entry in series [1], in series [2], in series [3] and in [4] was “Activity at 100 mg/kg” throughout. Further, the Toxicity entry in [5] and in [6] was “Activity at 600 mg/kg” each time.
In [7], `CCC1(c2ccccc2)C(=O)NC(=O)NC1=O` [PHENOBARBITAL] came in with a TD50 of 69 mg/kg.
As for `CC(NC(=O)c1ccc(N)cc1)c1ccccc1` (stereo not given), the Activity entry in series [8], in series [9] and in series [10] was “activity at 100 mg/kg” throughout. The Toxicity result in [11] and in series [12] was “activity at 300 mg/kg” throughout. In [7], the TD50 is 171 mg/kg. Also, the PI in series [13] is 9.5; in series [14], 4.1.
Consider `CC(Cc1ccccc1)NC(=O)c1ccc(N)cc1` (stereo not given), for which the Activity result was “activity at 600 mg/kg” in series [15], “activity at 600 mg/kg” in [16], “activity at 600 mg/kg” in series [17] and “Not toxic” in series [18]. Moreover, the Toxicity entry in series [19] and in series [20] was “Not toxic” throughout.
For the compound `NC(=O)c1ccc(N)cc1`, the Activity result is “Not toxic” in [21], “Activity at 300 mg/kg” in series [22], “Not toxic” in [23] and “Not toxic” in [24]. In addition, the Toxicity entry in series [25] and in series [26] was “Not toxic” each time.
Take `Nc1ccc(C(=O)Nc2ccccc2)cc1`: the figures for the Activity entry in series [27], in series [3] and in series [28] were “Activity at 100 mg/kg”, “Activity at 100 mg/kg” and “Not toxic”, respectively. Moreover, the Toxicity entry in series [29] and in series [30] was “Activity at 100 mg/kg,*- Loss of righting reflex at < 600 mg/kg” each time. The TD50 in series [7] came out at 111 mg/kg. Further, the PI in series [13] turned out to be 2.2; in [14], 1.9.
